Assay results reported in article PMC2819552 (Biochimica et biophysica acta, 2009).
“And” between values parts separate entries of the source, which are not always exact repeats. Identical values can stand only once. Like-named read-outs stand apart in the source and are kept apart here.

Assays:
[1] = system: cytochrome b in H. anomala mitochondria; experiment: Reduction of cytochrome b in H. anomala mitochondria; type: biochemical, Hansenula (Pichia) anomala
H. anomala mitochondria = experiment: Superoxide anion generation in H. anomala mitochondria; type: biochemical, Hansenula (Pichia) anomala
Summary of the method: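 Pre-incubated at 30°C in a chemiluminescence reader, then succinate added and inhibitors added in sequence. Read-out was the chemiluminescence peak-height increase sensitive to 0.5 µM superoxide dismutase.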

[2] = system: H. anomala cells (alternative oxidase pathway); experiment: Induction of cyanide-resistant respiration in H. anomala cells; type: cell-based, Hansenula (Pichia) anomala; details: 10 μM inhibitor, cells shaken aerobically at 30°C for 2 hours; None = 0.181
[3] = molecular target: T1, Rb. capsulatus cytochrome bc1 complex (Rhodobacter capsulatus, UniProt D5ANZ2+D5ANZ3); type: biochemical; details: for Inhibition of re-reduction of cytochromes c (Qo site forward reaction): pH 7.0, Eh 100 mV
T1 sequence (D5ANZ3 1-437): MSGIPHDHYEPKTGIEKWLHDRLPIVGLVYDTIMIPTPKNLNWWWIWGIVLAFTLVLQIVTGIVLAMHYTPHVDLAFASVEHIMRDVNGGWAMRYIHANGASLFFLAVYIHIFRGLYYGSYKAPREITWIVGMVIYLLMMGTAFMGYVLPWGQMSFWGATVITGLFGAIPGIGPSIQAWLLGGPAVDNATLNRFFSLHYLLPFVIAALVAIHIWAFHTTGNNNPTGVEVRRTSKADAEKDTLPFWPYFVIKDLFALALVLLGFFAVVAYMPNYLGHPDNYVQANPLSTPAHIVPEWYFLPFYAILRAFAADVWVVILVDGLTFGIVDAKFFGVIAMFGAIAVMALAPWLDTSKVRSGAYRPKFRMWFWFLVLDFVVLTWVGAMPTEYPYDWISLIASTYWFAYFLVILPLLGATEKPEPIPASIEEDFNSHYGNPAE
T1 sequence (D5ANZ2 1-191): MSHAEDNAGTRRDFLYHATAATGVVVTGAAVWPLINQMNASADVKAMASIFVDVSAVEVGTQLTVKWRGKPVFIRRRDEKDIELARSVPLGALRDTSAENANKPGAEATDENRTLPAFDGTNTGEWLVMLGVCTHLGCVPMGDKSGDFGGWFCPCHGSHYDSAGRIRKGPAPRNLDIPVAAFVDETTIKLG
T1 sequence (D5ANZ4 22-279 partner): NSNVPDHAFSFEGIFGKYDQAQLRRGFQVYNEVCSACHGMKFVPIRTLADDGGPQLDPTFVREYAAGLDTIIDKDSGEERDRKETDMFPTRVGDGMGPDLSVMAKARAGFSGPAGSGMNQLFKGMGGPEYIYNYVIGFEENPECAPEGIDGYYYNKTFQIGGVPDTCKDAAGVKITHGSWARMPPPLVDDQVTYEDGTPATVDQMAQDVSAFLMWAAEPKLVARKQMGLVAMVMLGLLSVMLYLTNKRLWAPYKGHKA
Summary of the method: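 Rb. capsulatus chromatophores normalised to reaction centre (0.28 µM), with redox mediators and 2.5 µM valinomycin. Qo forward: 50 mM MOPS pH 7.0, 100 mM KCl, Eh 100 mV. Qi reverse: 50 mM glycine-NaOH pH 9.5, 100 mM KCl, 10 µM myxothiazol, Eh 125 mV.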

[4] = molecular target: purified bovine cytochrome bc1 complex (Bos taurus, UniProt P00157+P13272); experiment: Cytochrome reduction by DBH2 in purified bovine cytochrome bc1 complex; type: biochemical
[5] = molecular target: T2, Rieske iron-sulfur protein of Rb. capsulatus cytochrome bc1 complex (Rhodobacter capsulatus, UniProt D5ANZ2+D5ANZ3); experiment: EPR spectra of the reduced Rieske iron-sulfur protein in chromatophore membranes; type: binding; details: 10 to 30 μM inhibitor, ascorbate-reduced chromatophore membranes, 20 K
T2 sequence (D5ANZ3 1-437): T1 sequence (D5ANZ3 1-437)
T2 sequence (D5ANZ2 1-191): T1 sequence (D5ANZ2 1-191)
T2 sequence (D5ANZ4 22-279 partner): T1 sequence (D5ANZ4 22-279 partner)

rat liver mitochondria = experiment: Succinate-dependent O2 uptake activity in rat liver mitochondria; type: biochemical
[6] = 10 μM antimycin A3 added after 15 mM succinate + 10 μM ascochlorin
[7] = 10 μM inhibitor added after 15 mM succinate
[8] = 10 μM inhibitor added after 15 mM succinate + 10 μM antimycin A3

CCCC[C@H]1C(=O)O[C@H](C)[C@H](NC(=O)c2cccc(NC=O)c2O)C(=O)O[C@@H](C)[C@@H]1OC(=O)CC(C)C [Antimycin A3]
ΔA 560–575 × 10^2 (cytochrome b reduction) [1, 6]: 0.94
ΔA 560–575 × 10^2 (cytochrome b reduction) ([1]; 10 μM antimycin A3 added after 15 mM succinate + 10 μM myxothiazol): 1.08
ΔA 560–575 × 10^2 (cytochrome b reduction) [1, 7]: 1.27 and 1.28
Chemiluminescence Intensity (superoxide anion generation) (H. anomala mitochondria; [6]): 3.6 10^5 counts/min
Chemiluminescence Intensity (superoxide anion generation) (H. anomala mitochondria; [7]): 8.8 10^5 counts/min and 9.1 10^5 counts/min
CN−-resistant O2 uptake activity [2]: 7.77 nmol O2/min/mg wet cells

CC(/C=C/[C@@]1(C)[C@H](C)CCC(=O)[C@@H]1C)=C\Cc1c(O)c(Cl)c(C)c(C=O)c1O [Ascochlorin]
Inhibition of re-reduction of cytochromes c (Qo site forward reaction) ([3]; 1 μM): partially
Inhibition of re-reduction of cytochromes c (Qo site forward reaction) ([3]; 10 μM): fully
Inhibition of Qi site-mediated cytochrome b reduction (reverse reaction) ([3]; 1 or 10 μM, 10 μM myxothiazol, pH 9.5, Eh 125 mV): completely inhibited
ΔA 560–575 × 10^2 (cytochrome b reduction) [1, 7]: 0.92
ΔA 560–575 × 10^2 (cytochrome b reduction) [1, 8]: 0.85
Chemiluminescence Intensity (superoxide anion generation) (H. anomala mitochondria; [7]): 2.6 10^5 counts/min
Chemiluminescence Intensity (superoxide anion generation) (H. anomala mitochondria; [8]): 4.6 10^5 counts/min
Extent of rapid reduction of cytochrome c1 ([4]; 3 μM bovine bc1, 31 μM ascochlorin, DBH2 25 μM, by the first spectrum): about 20%
Rapid reduction of cytochrome bH and c1 ([4]; ascochlorin and antimycin both present, 240 μM ascochlorin): about half
Further decrease of the extent of the fast reactions ([4]; ascochlorin increased from 31 to 360 μM, compared to Fig. 4C): about a factor of two
CN−-resistant O2 uptake activity [2]: 7.42 nmol O2/min/mg wet cells
Effect on the Rieske ISP gx EPR transition [5]: changes the gx transition

O=C1C(O)=C([C@H]2CC[C@H](c3ccc(Cl)cc3)CC2)C(=O)c2ccccc21 [Atovaquone]
CN−-resistant O2 uptake activity [2]: 0.202 nmol O2/min/mg wet cells

CC(=CCc1c(O)cc(C)c(C=O)c1O)CCC1(C)C(C)CCC(=O)C1C (centres unmarked) [LL-Z1272 ε]
Inhibition relative to that seen using ascochlorin (rat liver mitochondria): about 1/300

CO/C(=C/C(N)=O)[C@H](C)[C@H](/C=C/c1csc(-c2csc([C@@H](C)/C=C/C=C/C(C)C)n2)n1)OC [Myxothiazol]
ΔA 560–575 × 10^2 (cytochrome b reduction) [1, 7]: 1.16
ΔA 560–575 × 10^2 (cytochrome b reduction) [1, 8]: 1.03
Chemiluminescence Intensity (superoxide anion generation) (H. anomala mitochondria; [8]): 5.4 10^5 counts/min
CN−-resistant O2 uptake activity [2]: 0.375 nmol O2/min/mg wet cells

CCCCCCCCCC1=C(O)C(=O)c2scnc2C1=O [NHDBT, nonylhydroxydioxobenzothiazole]
CN−-resistant O2 uptake activity [2]: 0.225 nmol O2/min/mg wet cells

C/C=C(C)/C=C/C=C/[C@H](OC)[C@@H](C)[C@@H](OC)[C@@H](C)CCc1oc2c(O)c(OC)cc(OC)c2c(=O)c1C [Stigmatellin]
CN−-resistant O2 uptake activity [2]: 0.433 nmol O2/min/mg wet cells

CCCCCC[C@H]1C(=O)O[C@H](C)[C@H](NC(=O)c2cccc(NC=O)c2O)C(=O)O[C@@H](C)[C@@H]1OC(=O)CC(C)C [antimycin A]
Extent of rapid reduction of cytochrome bL ([4]; 3 μM bovine bc1, 30 μM antimycin A, DBH2 25 μM): about 20%
Level of cytochrome b reduction after reoxidation ([4]; 30 μM antimycin A, within a few minutes): about 10%

Funiculosin
CN−-resistant O2 uptake activity [2]: 3.12 nmol O2/min/mg wet cells
